The text below walks through data of PubChem BioAssay AID588830 (Broad Institute, 2011).

Calls of active or inactive are those of the source.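 How the source made its calls: active means fitted IC50 for falling signal at or below ten times the top tested dose; inconclusive means flat fit with 30 to 70% signal loss, or poor fit; inactive means the rest.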

The test system of this test is ldlA[mSR-BI] CHO cells viability, CellTiter-Glo ATP, 3 h. The test can be described thus: short-term cytotoxicity in ldlA[mSR-BI] cells, dose response, cytotoxicity control for SR-BI HDL uptake inhibitor project, cell-based, CellTiter-Glo luminescence, 3 h, dry powder (AID 588830). The method in brief:
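Test system – ldlA[mSR-BI] cells, scavenger receptor B1-expressing line · Buffer or medium – PSG and 10% FCS in Ham's F12 · Compound dosing – 8-concentration series per compound, added by pin transfer · Times – 3 h at 37 °C, then 10 min with reagent · Measured by – luminescence of cellular ATP via Cell Titer Glo reagent · Measure – cytotoxicity IC50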
(ATP-based viability assays read luminescence as a measure of living cells.)
`Cc1ccc2oc(-c3cccc(NC(=O)c4cc(-n5cnnc5)ccc4Cl)c3)nc2c1`: the IC50 (in general, the concentration needed to halve the response being measured) is 12.8 µM.
`CCOc1ccccc1/C=C/c1onc(C)c1S(=O)(=O)N1CCC(C(=O)NC(C)(C)C)CC1`: the IC50 is > 70 µM (inactive).
`C[C@H]1CN([C@@H](C)CO)C(=O)c2cccc(NC(=O)Nc3ccccc3)c2O[C@@H]1CN(C)Cc1ccc(C(F)(F)F)cc1`: the IC50 is 66.6 µM.
On to `Cc1ccc(-c2nnc(N3CCC(C)CC3)c3ccccc23)cc1C`, for which the IC50 is 68.5 µM.
Turning to `Cc1cc(C(=O)C(C)OC(=O)C2=NNC(=O)CC2)c(C)n1-c1ccc(OC(F)F)cc1` (configuration not stated), the IC50 was > 70 µM (inactive).
Regarding `O=C(Nc1cc(Cl)ccc1Cl)c1cc(Cl)ccc1NS(=O)(=O)c1ccc(Cl)c([N+](=O)[O-])c1`, the IC50 was > 70 µM (inactive).
Turning to `O=C(Nc1ccc(-c2nc3ccc(NC(=O)c4ccccc4)cc3[nH]2)cc1)c1ccccc1`, the IC50 was > 70 µM (inactive).
